Experimental data taken from ChEMBL document CHEMBL1127087, “Synthesis and structure-activity relationships of 3,5-disubstituted 4,5-dihydro-6H-imidazo[1,5-a][1,4]benzodiazepin-6-ones at diazepam-sensitive and diazepam-insensitive benzodiazepine receptors” (J Med Chem, 1993).

Columns and labels:
[1] = biological target: GABA-A receptor; anion channel; experiment: Displacement of [3H]flunitrazepam from diazepam-sensitive GABA-A benzodiazepine receptor of rat cortical membrane
Procedure, shortened: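 Washed rat cerebral cortex membranes (adult male Sprague-Dawley) in Tris-citrate pH 7.4 with NaCl. [3H]flunitrazepam at about 1 nM final, 2 h at 4 °C, then filtration. Six to eight inhibitor concentrations were used; IC50 came from a sigmoid fit. Three determinations, mean ± SEM.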

[2] = Ratio between diazepam-insensitive (DI) site / diazepam-sensitive (DS) site
Procedure, shortened: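 Rat cerebellar membranes washed five times in 50 mM Tris-citrate pH 7.8 with NaCl. [3H]Ro 15-4513 at about 2 nM final, 60 min at 0–4 °C, then filtration. DS+DI binding was defined by Ro 15-1788 (10 μM) displacement and DI binding as the diazepam (10 μM)-insensitive part. 0.1 nM–1 μM inhibitor; Cheng-Prusoff Ki; duplicate assays, three experiments. Ratio is Ki DI/DS.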

[3] = biological target: GABA-A receptor; anion channel; experiment: […] from diazepam-insensitive GABA-A benzodiazepine receptor of rat cerebellar membrane
[4] = biological target: GABA-A receptor; anion channel; experiment: […] from diazepam-sensitive GABA-A benzodiazepine receptor of rat cerebellar membrane

CN1Cc2c(C3=NCCO3)ncn2-c2ccccc2C1=O
IC50 [1]: 687 nM

CN1Cc2c(N=C=S)ncn2-c2ccccc2C1=O
IC50 [1]: 739 nM

Cc1noc(-c2ncn3c2CN(Cc2ccccc2)C(=O)c2cc(Cl)ccc2-3)n1
IC50 [1]: 338 nM | Ratio [2]: 1.3

CCOC(=O)c1ncn2c1CN(Cc1ccccc1)C(=O)c1ccccc1-2
IC50 [1]: 9.3 nM | Ratio [2]: 75

CN1Cc2c(NC=O)ncn2-c2ccccc2C1=O
IC50 [1]: > 1000 nM

CCOC(=O)c1ncn2c1CN(Cc1ccccc1)C(=O)c1cc(Cl)ccc1-2
Ki [3]: 1.4 nM | IC50 [1]: 37.8 nM | Ratio [2]: 0.8

Cc1noc(-c2ncn3c2CN(Cc2ccccc2)C(=O)c2ccccc2-3)n1
IC50 [3]: > 10000 nM | IC50 [1]: 34.3 nM

CCOC(=O)c1ncn2c1CN(c1ccc(OC)cc1)C(=O)c1ccccc1-2
IC50 [1]: > 1000 nM

CCOC(=O)c1ncn2c1CNC(=O)c1ccccc1-2
IC50 [1]: 164 nM

CCOC(=O)c1ncn2c1CN(Cc1ccccc1)C(=O)c1c(Cl)cccc1-2
IC50 [1]: 2.4 nM | Ratio [2]: 51

CCOC(=O)Nc1ncn2c1CN(C)C(=O)c1ccccc1-2
IC50 [1]: > 1000 nM

CCOC(=O)c1ncn2c1CN(C)C(=O)c1ccccc1-2
Ratio [2]: 165

C=CCN1Cc2c(C(=O)OCC)ncn2-c2ccccc2C1=O
IC50 [1]: 157 nM

CCOC(=O)c1ncn2c1CN(Cc1ccc(OC)cc1OC)C(=O)c1ccccc1-2
Ki [4]: 5.4 nM | Ki [3]: 127 nM | IC50 [1]: 23.2 nM | Ratio [2]: 24

Cc1ccc(S(=O)(=O)c2ncn3c2CN(C)C(=O)c2ccccc2-3)cc1
IC50 [1]: > 1000 nM

CC(=O)Nc1ncn2c1CN(C)C(=O)c1ccccc1-2
IC50 [1]: > 1000 nM

Cc1noc(-c2ncn3c2CN(Cc2ccccc2)C(=O)c2c(Cl)cccc2-3)n1
IC50 [1]: 15.3 nM | Ratio [2]: 101

CCOC(=O)c1ncn2c1CN(C)C(=O)c1c(Cl)cccc1-2
Ratio [2]: 100

CCCN1Cc2c(C(=O)OCC)ncn2-c2ccccc2C1=O
IC50 [1]: 238 nM

Cc1nnc(-c2ncn3c2CN(Cc2ccccc2)C(=O)c2ccccc2-3)o1
IC50 [3]: > 10000 nM | IC50 [1]: > 1000 nM

COC(=O)Nc1ncn2c1CN(C)C(=O)c1ccccc1-2
IC50 [1]: > 1000 nM

CCOC(=O)c1ncn2c1CN(c1ccccc1)C(=O)c1ccccc1-2
IC50 [1]: > 1000 nM

CCOC(=O)c1ncn2c1CN(CCc1ccccc1)C(=O)c1ccccc1-2
IC50 [1]: 340 nM
